pIC50: −log10 of the molar value. Active and inactive are the calls of the source. The calls are words filed in the database; no cut-off is given here.

For experiment [1], the target named is T1, Pancreatic triacylglycerol lipase (Homo sapiens, UniProt P16233).
T1 sequence (P16233 whole entry): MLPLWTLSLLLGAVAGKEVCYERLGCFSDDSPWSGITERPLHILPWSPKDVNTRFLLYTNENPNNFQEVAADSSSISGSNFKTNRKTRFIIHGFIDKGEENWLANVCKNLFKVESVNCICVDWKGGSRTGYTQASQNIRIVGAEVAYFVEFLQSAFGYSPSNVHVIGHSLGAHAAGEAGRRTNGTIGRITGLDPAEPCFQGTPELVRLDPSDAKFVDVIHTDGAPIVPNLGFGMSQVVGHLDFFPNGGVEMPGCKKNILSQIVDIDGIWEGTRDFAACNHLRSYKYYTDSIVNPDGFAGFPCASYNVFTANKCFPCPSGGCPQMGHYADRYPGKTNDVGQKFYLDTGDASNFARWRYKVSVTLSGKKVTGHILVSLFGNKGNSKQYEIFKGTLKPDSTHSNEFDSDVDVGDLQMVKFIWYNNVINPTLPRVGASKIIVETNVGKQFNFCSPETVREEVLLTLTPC
Kind of experiment: Inhibition of pancreatic lipase (unknown origin).

Experiment [2] addresses T2, Alpha-glucosidase (Saccharomyces cerevisiae S288c, UniProt P53341+P38158+P07265). Kind of experiment: Inhibition of Saccharomyces cerevisiae alpha-glucosidase assessed as inhibition constant using p-nitrophenyl-alpha D-glucopyranoside as substrate preincubated for 15 mins followed by substrate addition and measured after 20 mins by Lineweaver-burk plot analysis. The format is protein assay.

Experiment [3] addresses T2, Alpha-glucosidase. Kind of experiment: Inhibition of Saccharomyces cerevisiae alpha-glucosidase using p-nitrophenyl-alpha D-glucopyranoside as substrate preincubated for 15 mins followed by substrate addition and measured after 20 mins by spectrophotometer assay. The format is protein assay.
The target in experiment [4] is Maltase-glucoamylase (Homo sapiens) (UniProt O43451). Kind of experiment: Inhibition of alpha-glucosidase (unknown origin) assessed as increase in Km using p-nitrophenyl-alpha D-glucopyranoside as substrate by Lineweaver-Burk plot analysis. In outline: (§1)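 Initial rates were measured with p-nitrophenyl α-D-glucopyranoside at 1–16 mM and inhibitor at 0, 1.2, 2.4 and 4.8 μM. Lineweaver–Burk plots (1/V against 1/[S]) at each inhibitor level gave Km and Vmax. Ki was estimated from a plot of Km against inhibitor concentration.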
Chain of Maltase-glucoamylase (Homo sapiens) (O43451 whole entry, looked up): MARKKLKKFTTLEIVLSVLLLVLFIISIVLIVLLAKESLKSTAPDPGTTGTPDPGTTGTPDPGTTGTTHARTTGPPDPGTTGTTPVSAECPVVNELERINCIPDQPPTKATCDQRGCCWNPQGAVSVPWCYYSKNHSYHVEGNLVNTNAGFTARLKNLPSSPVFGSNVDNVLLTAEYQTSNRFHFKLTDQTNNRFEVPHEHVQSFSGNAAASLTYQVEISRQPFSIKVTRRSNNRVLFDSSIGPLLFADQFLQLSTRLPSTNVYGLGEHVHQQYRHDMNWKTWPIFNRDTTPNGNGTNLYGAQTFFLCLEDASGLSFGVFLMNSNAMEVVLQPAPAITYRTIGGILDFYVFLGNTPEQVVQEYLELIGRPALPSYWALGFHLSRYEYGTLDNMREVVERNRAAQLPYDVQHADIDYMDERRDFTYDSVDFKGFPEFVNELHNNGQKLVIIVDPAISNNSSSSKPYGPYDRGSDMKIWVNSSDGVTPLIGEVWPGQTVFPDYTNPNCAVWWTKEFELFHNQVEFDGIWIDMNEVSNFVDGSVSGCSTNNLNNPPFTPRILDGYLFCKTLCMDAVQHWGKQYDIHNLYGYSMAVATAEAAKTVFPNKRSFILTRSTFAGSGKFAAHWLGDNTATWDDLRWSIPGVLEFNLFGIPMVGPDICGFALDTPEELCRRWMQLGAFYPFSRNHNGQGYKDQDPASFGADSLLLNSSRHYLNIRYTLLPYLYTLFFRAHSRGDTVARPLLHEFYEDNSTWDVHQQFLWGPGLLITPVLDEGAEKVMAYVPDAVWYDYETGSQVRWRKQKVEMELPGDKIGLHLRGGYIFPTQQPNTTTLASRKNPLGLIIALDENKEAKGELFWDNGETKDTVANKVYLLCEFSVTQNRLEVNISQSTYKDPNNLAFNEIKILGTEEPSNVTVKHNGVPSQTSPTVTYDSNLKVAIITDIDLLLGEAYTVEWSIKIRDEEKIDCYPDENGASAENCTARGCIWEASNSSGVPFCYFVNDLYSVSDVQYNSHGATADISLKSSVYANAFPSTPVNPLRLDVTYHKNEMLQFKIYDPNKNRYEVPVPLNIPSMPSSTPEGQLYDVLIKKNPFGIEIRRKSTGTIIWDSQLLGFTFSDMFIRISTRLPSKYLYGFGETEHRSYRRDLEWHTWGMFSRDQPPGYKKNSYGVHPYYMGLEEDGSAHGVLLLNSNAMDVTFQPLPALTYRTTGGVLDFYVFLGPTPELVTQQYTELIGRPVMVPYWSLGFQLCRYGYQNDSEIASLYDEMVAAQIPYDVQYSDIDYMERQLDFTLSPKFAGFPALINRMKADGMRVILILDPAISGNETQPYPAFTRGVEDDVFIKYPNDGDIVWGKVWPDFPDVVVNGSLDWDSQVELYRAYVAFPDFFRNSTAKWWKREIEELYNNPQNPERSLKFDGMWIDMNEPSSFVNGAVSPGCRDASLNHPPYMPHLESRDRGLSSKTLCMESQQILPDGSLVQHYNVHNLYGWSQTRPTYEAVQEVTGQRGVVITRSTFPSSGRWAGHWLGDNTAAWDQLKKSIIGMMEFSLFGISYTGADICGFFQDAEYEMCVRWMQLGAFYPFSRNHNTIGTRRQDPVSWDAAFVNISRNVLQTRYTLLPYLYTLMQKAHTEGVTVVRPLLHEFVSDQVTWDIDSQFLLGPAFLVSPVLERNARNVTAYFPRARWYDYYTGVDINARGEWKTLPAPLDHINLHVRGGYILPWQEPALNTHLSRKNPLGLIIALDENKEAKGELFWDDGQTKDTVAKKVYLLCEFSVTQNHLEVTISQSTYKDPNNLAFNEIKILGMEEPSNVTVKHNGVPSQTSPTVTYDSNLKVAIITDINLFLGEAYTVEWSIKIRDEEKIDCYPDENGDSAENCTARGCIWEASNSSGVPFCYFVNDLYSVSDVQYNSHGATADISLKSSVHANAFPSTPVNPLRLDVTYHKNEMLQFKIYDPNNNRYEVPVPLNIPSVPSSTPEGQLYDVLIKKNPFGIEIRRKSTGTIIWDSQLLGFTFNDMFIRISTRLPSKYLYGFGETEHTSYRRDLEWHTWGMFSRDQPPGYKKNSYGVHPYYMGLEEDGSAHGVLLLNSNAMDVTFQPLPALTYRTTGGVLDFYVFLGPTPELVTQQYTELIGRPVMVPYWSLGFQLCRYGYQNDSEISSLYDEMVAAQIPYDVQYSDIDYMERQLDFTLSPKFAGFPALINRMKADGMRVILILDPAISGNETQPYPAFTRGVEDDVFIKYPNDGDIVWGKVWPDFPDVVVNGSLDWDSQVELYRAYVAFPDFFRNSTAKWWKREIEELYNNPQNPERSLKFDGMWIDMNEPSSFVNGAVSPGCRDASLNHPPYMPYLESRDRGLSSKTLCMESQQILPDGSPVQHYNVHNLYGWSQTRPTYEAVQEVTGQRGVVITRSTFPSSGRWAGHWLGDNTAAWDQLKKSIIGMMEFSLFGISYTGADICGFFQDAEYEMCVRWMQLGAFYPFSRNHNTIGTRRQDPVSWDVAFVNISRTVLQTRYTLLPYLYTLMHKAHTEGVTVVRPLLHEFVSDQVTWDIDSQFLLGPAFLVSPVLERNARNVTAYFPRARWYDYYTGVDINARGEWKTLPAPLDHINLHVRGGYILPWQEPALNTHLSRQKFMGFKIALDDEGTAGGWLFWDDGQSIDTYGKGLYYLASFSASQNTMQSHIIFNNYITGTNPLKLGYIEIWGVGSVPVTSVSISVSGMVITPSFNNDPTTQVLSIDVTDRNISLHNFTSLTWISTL

Experiment [5] has the same target. Kind of experiment: Inhibition of alpha-glucosidase (unknown origin) assessed as change in Vmax using p-nitrophenyl-alpha D-glucopyranoside as substrate by Lineweaver-Burk plot analysis. An outline of the steps:
as §1

The compound `O=C(Cn1c(Cc2ccc(Br)cc2)nc2ccccc2c1=O)NNC(=O)c1cc2ccccc2oc1=O` gave a pIC50 in experiment [1] of 5.55.

For the compound `O=C(Cn1c(-c2ccc(Cl)cc2)nc2ccccc2c1=O)N/N=C\c1cn(-c2ccccc2)nc1-c1ccc(Br)cc1`, at Alpha-glucosidase [2], the Ki came to 56 µM. The compound also had an IC50 against Alpha-glucosidase [3] of 60.5 µM.

Take `Cc1ccc(NC(=O)Cn2cc(COc3ccc(C4Nc5ccccc5C(=O)N4Nc4ccccc4)cc3)nn2)c(C)c1` (stereo not given): in experiment [4], the inhibition result is “Active”. The inhibition result in experiment [5] was “inactive”.
